Source: ChEMBL document CHEMBL4689842, “EUbOPEN Chemogenomics Library wave 1” (2021)

Test system: Fibroblast
Assay: Multiplex assay against human fibroblast
Format: toxicity, cell-based
Outline: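 Cells were classed with CellPathfinder machine-learning gating, first as Hoechst high-intensity objects or normal cells, then (normal cells) as healthy, pyknosed or fragmented nuclei, and finally (pyknosed cells) as mitotic or apoptotic. Staining of live cells at seeding used Hoechst33342, BioTracker Green Microtubule Cytoskeleton Dye, MitoTracker Red and Annexin V Alexa Fluor 680, with imaging on a CQ1 microscope at 37°C and 5% CO2 after compound addition. Tubulin, mitochondrial-mass and membrane-permeability phenotypes are per cents of healthy-nucleus cells.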

[1] = 12 h, 1 µM, compound concentration 1 uM, replicate 1
[2] = 12 h, 1 µM, compound concentration 1 uM, replicate 2
[3] = 12 h, 10 µM, compound concentration 10 uM, replicate 1
[4] = 12 h, 10 µM, compound concentration 10 uM, replicate 2
[5] = 24 h, 1 µM, compound concentration 1 uM, replicate 1
[6] = 24 h, 1 µM, compound concentration 1 uM, replicate 2
[7] = 24 h, 10 µM, compound concentration 10 uM, replicate 1
[8] = 24 h, 10 µM, compound concentration 10 uM, replicate 2

C=CC(=O)Nc1cccc(Sc2nc(Nc3ccc(N4CCN(C)CC4)cc3)ncc2Cl)c1
Population Apoptotic (%) [1]: 35%
Population Fragmented Nuclei (%) [1]: 28%
Population Healthy Nuclei (%) [1]: 17%
Population Hoechst High Intensity Objects (%) [1]: 13%
Population Membrane Permeable-Phenotype (%) [1]: 5%
Population Mitochondria Different-Phenotype (%) [1]: 50%
Population Mitotic Cells (%) [1]: 65%
Population Normal (%) [1]: 86%
Population Pyknosed Nuclei (%) [1]: 53%
Population Tubulin-Different-Phenotype (%) [1]: 50%
Total Cell Count [1]: 130
Population Apoptotic (%) [2]: 69%
Population Fragmented Nuclei (%) [2]: 48%
Population Healthy Nuclei (%) [2]: 6%
Population Hoechst High Intensity Objects (%) [2]: 20%
Population Membrane Permeable-Phenotype (%) [2]: 0%
Population Mitochondria Different-Phenotype (%) [2]: 33%
Population Mitotic Cells (%) [2]: 30%
Population Normal (%) [2]: 79%
Population Pyknosed Nuclei (%) [2]: 46%
Population Tubulin-Different-Phenotype (%) [2]: 66%
Total Cell Count [2]: 63
Population Apoptotic (%) [3]: 79%
Population Fragmented Nuclei (%) [3]: 34%
Population Healthy Nuclei (%) [3]: 49%
Population Hoechst High Intensity Objects (%) [3]: 15%
Population Membrane Permeable-Phenotype (%) [3]: 6%
Population Mitochondria Different-Phenotype (%) [3]: 5%
Population Mitotic Cells (%) [3]: 20%
Population Normal (%) [3]: 84%
Population Pyknosed Nuclei (%) [3]: 15%
Population Tubulin-Different-Phenotype (%) [3]: 9%
Total Cell Count [3]: 290
Population Apoptotic (%) [4]: 100%
Population Fragmented Nuclei (%) [4]: 62%
Population Healthy Nuclei (%) [4]: 36%
Population Hoechst High Intensity Objects (%) [4]: 33%
Population Membrane Permeable-Phenotype (%) [4]: 7%
Population Mitochondria Different-Phenotype (%) [4]: 7%
Population Mitotic Cells (%) [4]: 0%
Population Normal (%) [4]: 66%
Population Pyknosed Nuclei (%) [4]: 1%
Population Tubulin-Different-Phenotype (%) [4]: 25%
Total Cell Count [4]: 116
Population Apoptotic (%) [5]: 74%
Population Fragmented Nuclei (%) [5]: 53%
Population Healthy Nuclei (%) [5]: 6%
Population Hoechst High Intensity Objects (%) [5]: 7%
Population Mitochondria Different-Phenotype (%) [5]: 57%
Population Mitotic Cells (%) [5]: 25%
Population Normal (%) [5]: 92%
Population Pyknosed Nuclei (%) [5]: 40%
Population Tubulin-Different-Phenotype (%) [5]: 71%
Total Cell Count [5]: 126
Population Apoptotic (%) [6]: 90%
Population Fragmented Nuclei (%) [6]: 70%
Population Healthy Nuclei (%) [6]: 5%
Population Hoechst High Intensity Objects (%) [6]: 23%
Population Membrane Permeable-Phenotype (%) [6]: 0%
Population Mitochondria Different-Phenotype (%) [6]: 0%
Population Mitotic Cells (%) [6]: 10%
Population Normal (%) [6]: 76%
Population Pyknosed Nuclei (%) [6]: 25%
Population Tubulin-Different-Phenotype (%) [6]: 50%
Total Cell Count [6]: 52
Population Apoptotic (%) [7]: 80%
Population Fragmented Nuclei (%) [7]: 34%
Population Healthy Nuclei (%) [7]: 50%
Population Hoechst High Intensity Objects (%) [7]: 17%
Population Membrane Permeable-Phenotype (%) [7]: 5%
Population Mitochondria Different-Phenotype (%) [7]: 5%
Population Mitotic Cells (%) [7]: 20%
Population Normal (%) [7]: 82%
Population Pyknosed Nuclei (%) [7]: 14%
Population Tubulin-Different-Phenotype (%) [7]: 11%
Total Cell Count [7]: 285
Population Apoptotic (%) [8]: 0%
Population Fragmented Nuclei (%) [8]: 65%
Population Healthy Nuclei (%) [8]: 34%
Population Hoechst High Intensity Objects (%) [8]: 34%
Population Membrane Permeable-Phenotype (%) [8]: 20%
Population Mitochondria Different-Phenotype (%) [8]: 4%
Population Mitotic Cells (%) [8]: 0%
Population Normal (%) [8]: 65%
Population Pyknosed Nuclei (%) [8]: 0%
Population Tubulin-Different-Phenotype (%) [8]: 16%
Total Cell Count [8]: 111
